The target in assay [1] is T1, Muscarinic acetylcholine receptor M2 (Homo sapiens, UniProt P08172).
T1 sequence (P08172 whole entry): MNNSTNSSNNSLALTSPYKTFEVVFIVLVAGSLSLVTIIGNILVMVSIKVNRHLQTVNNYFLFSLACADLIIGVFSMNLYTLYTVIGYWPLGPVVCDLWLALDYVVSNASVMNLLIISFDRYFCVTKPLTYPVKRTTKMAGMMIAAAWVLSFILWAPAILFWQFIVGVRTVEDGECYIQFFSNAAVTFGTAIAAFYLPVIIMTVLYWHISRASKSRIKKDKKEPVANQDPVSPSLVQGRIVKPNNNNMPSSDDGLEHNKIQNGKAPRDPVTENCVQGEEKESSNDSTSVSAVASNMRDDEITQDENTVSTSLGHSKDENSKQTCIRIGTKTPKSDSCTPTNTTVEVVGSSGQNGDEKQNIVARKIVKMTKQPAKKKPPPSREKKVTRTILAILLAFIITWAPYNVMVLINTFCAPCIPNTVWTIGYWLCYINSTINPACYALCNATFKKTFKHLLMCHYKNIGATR
The assay is described as follows: Displacement of [3H]NMS from human M2 AChR expressed in CHO cell membranes after 1 to 2 hrs by liquid scintillation spectrometry method. The method, boiled down:
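CHO membranes expressing the human subtype (20 µg protein/well) with 0.3 nM [3H]NMS and analog (1 nM–100 µM) in 50 mM Tris-HCl pH 7.4, 2 h at 25 °C. […] Filtered on GF/B, washed, counted by scintillation. IC50 taken from curves to give Ki; three independent experiments in duplicate.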
(Loss of bound radioactivity is the signal in a displacement assay; it reports binding, not function.)

For assay [2], the target named is Muscarinic acetylcholine receptor M3 (Homo sapiens, UniProt P20309). Nature of the assay: Displacement of [3H]NMS from human M3 AChR expressed in CHO cell membranes after 1 to 2 hrs by liquid scintillation spectrometry method. It is filed as cell-based.
Assay [3] concerns the target T2, Muscarinic acetylcholine receptor M5 (Homo sapiens, UniProt P08912).
T2 sequence (P08912 whole entry): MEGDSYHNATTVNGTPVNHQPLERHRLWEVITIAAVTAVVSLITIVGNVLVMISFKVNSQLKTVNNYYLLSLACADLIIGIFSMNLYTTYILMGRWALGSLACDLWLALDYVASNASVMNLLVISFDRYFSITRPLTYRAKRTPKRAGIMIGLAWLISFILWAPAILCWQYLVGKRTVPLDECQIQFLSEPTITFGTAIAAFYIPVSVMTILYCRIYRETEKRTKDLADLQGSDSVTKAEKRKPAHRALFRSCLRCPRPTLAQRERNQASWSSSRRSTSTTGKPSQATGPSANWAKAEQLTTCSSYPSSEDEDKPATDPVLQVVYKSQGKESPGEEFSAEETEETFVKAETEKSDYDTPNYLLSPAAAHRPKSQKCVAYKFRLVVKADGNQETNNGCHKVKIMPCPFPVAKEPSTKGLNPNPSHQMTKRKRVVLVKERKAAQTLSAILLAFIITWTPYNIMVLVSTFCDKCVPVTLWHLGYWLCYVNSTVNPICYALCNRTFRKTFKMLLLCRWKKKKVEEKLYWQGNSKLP
Nature of the assay: Displacement of [3H]NMS from human M5 AChR expressed in CHO cell membranes after 1 to 2 hrs by liquid scintillation spectrometry method. An outline of the steps: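 CHO membranes expressing human M5 (10 µg protein/well) with 0.3 nM [3H]NMS and analog (1 nM–100 µM) in 50 mM Tris-HCl pH 7.4, 2 h at 25 °C. Filtered on GF/B, counted by scintillation. IC50 converted to Ki; three independent experiments in duplicate.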

The target of assay [4] is T3, Muscarinic acetylcholine receptor M5 (Homo sapiens) (UniProt P08912).
T3 sequence (whole entry): T2 sequence (P08912 whole entry)
The assay is described as follows: Displacement of [3H]NMS from human M5 AChR expressed in CHO cell membranes at 100 uM after 1 to 2 hrs by liquid scintillation spectrometry method relative to control. An outline of the steps:
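CHO membranes expressing human M5 (10 µg protein/well) with 0.3 nM [3H]NMS and analog (1 nM–100 µM) in 50 mM Tris-HCl pH 7.4, 2 h at 25 °C. […] Filtered on GF/B, counted by scintillation. IC50 converted to Ki; three independent experiments in duplicate.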

The species named for a further assay is Homo sapiens. The assay is described as follows: Selectivity ratio of Ki for displacement of [3H]NMS from human M2 AChR expressed in CHO cell membranes to Ki for displacement of [3H]NMS from human M3 AChR expressed in CHO cell membranes.
Assay [5] addresses T4, Muscarinic acetylcholine receptor M4 (Homo sapiens, UniProt P08173).
T4 sequence (P08173 whole entry): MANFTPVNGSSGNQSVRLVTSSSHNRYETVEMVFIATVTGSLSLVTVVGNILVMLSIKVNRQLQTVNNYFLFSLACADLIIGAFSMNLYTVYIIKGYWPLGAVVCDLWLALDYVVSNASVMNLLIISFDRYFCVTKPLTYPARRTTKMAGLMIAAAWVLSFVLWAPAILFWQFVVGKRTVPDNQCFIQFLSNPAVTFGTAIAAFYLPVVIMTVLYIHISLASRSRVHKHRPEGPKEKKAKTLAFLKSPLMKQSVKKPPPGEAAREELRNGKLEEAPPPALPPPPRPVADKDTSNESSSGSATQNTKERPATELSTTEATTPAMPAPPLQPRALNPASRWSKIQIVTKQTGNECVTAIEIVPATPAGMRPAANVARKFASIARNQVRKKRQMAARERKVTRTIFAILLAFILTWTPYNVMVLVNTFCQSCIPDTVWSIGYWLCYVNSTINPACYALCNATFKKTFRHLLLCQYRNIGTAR
Nature of the assay: Displacement of [3H]NMS from human M4 AChR expressed in CHO cell membranes after 1 to 2 hrs by liquid scintillation spectrometry method. The method, boiled down: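 Human M4-expressing CHO membranes (20 µg protein/well) incubated 2 h at 25 °C with 0.3 nM [3H]NMS and analog (1 nM–100 µM) in 50 mM Tris–HCl pH 7.4. […] Filtered, washed, counted by scintillation. IC50 taken from inhibition curves, Ki from three independent duplicate experiments (mean ± SEM).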

The target in assay [6] is T5, Muscarinic acetylcholine receptor M1 (Homo sapiens) (UniProt P11229).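 Further: radioligand displacement of [3H]NMS from human M1 receptor in CHO cell membranes, 1–2 h incubation, scintillation counting, expressed relative to control.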
T5 sequence (whole entry): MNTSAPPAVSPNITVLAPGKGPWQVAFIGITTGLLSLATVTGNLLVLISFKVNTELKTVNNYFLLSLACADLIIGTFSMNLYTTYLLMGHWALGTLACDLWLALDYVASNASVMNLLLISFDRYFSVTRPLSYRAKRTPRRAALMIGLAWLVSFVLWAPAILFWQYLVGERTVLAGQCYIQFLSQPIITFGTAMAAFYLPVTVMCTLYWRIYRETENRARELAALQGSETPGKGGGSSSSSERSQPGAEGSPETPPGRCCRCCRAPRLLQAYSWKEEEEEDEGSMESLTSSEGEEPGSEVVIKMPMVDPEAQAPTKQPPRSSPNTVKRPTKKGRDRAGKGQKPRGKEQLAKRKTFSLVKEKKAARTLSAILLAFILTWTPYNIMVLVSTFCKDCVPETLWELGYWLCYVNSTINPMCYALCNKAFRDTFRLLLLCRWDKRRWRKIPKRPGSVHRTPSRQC
The conditions noted are these: CHO, at 100 µM.

pKi: −log10 of the molar value.

Drawing on ChEMBL document CHEMBL4371071, “Muscarinic agonist, (±)-quinuclidin-3-yl-(4-fluorophenethyl)(phenyl)carbamate: High affinity, but low subtype selectivity for human M1 - M5 muscarinic acetylcholine receptors” (Bioorg Med Chem Lett, 2019), this text covers Ki, Imax and Ratio Ki for one molecule.

Chain of Muscarinic acetylcholine receptor M3 (P20309 whole entry): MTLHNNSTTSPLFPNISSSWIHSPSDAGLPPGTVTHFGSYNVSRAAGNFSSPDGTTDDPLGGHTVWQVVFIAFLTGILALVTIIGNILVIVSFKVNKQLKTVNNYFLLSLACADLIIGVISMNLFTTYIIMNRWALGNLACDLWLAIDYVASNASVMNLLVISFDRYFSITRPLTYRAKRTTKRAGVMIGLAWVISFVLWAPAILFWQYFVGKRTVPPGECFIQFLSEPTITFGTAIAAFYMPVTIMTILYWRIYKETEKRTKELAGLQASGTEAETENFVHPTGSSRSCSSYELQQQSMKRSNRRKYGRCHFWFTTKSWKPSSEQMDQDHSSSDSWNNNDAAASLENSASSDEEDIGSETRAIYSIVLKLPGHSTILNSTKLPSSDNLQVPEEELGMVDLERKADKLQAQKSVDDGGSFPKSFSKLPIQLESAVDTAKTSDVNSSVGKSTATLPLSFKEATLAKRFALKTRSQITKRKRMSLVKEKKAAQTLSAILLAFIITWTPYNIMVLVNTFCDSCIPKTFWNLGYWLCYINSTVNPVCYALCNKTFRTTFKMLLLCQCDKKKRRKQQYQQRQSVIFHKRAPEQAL

For `O=C(OC1CN2CCC1CC2)N(CCc1ccc(F)cc1)c1ccccc1` (racemic), the pKi (in general, the Ki on a negative log10 scale, so that one unit is a factor of ten) was 7.89 in assay [1], 8.59 in assay [2], 8.74 in assay [3] and 8.66 in assay [5]. Moreover, the Imax in assay [4] was determined as 99.8%; in assay [6], 99.9%. For the same molecule, the Ratio Ki in the assay listed under Homo sapiens was found to be 5.
